Screens (PubChem BioAssay)
ERAP1 HTS inh: blocks human ERAP1 aminopeptidase activity; Q9NZ08; recombinant ERAP1, Leu-AMC fluorescence, 60 min; inhibition, % at 10.7 µM; 340,000 tested, 0.15% active; AID 652197;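 active = mean replicate inhibition of at least 30%, or all replicates individually reaching that 30% level; inactive = mean below 30% and not every replicate reaching it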;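 also: 0% = neutral control wells and 100% = L-leucinethiol positive control wells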
Ecoli rRNA inh: inhibitors of bacterial rRNA selective over humanized ribosomes; E. coli WT GFP vs humanized-ribosome RFP mutants, fluorescence, 24 h; hits give low values; DMSO median 0, no signal -100; GFP signal change (wild-type ribosome), % (no concentration beside the values); 350,000 tested, 1.6% active; AID 720706;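 active = significant combined selectivity score with lowered wild-type GFP, culture density cut under 30%, mutant RFP and density less affected; inactive = any of these conditions unmet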
Env fusion inh: inhibitors of HIV Env-mediated cell fusion. AID 651610. HeLa-JRFL Env/CEM21 cell fusion, luciferase. inhibition, % at 12.3 µM. 360,000 tested, 1.1% active;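 active = mean replicate inhibition score of at least 50 and every replicate individually at or above 50; inconclusive = only one of the two criteria met; inactive = mean below 50 and not all replicates reaching 50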;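 also: 0% = plate neutral controls and 100% = maraviroc near 300 nM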
PGC1a acetyl inh: lowers PGC1a acetylation signal in U2OS cells | AlphaScreen anti-acetyl-lysine; with virally co-expressed GCN5 acetyltransferase | AID 651687 | 350,000 tested, 0.17% active | inhibition, % at 15.6 µM;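 active = every replicate shows inhibition of at least 40%; inconclusive = mean inhibition at least 40% but some replicate below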;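 also: 0% = neutral control wells and 100% = positive control wells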
FGF22 binding: FGF22 (human) thermal shift binding; activity (Tm shift, normalised), % at 9.99 µM; 340,000 tested, 1.5% active; AID 651658; recombinant FGF22 thermal shift, SYPRO orange fluorescence; percent of sucrose octasulfate shift, DMSO zero;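 active = mean Tm shift, scaled 0 neutral to 100 positive control, at about 1.3% or above, every replicate too, limit read from the data; inconclusive = no clear call, values can overlap the other calls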
Target sequence (Q9HCT0 whole entry, looked up): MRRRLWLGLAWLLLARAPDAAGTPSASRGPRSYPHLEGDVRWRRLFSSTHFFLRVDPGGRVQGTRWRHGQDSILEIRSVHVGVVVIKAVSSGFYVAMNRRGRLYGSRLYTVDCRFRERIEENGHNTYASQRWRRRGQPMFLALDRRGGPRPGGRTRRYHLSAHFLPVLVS
Cneo AK release: Cryptococcus neoformans lysis via adenylate kinase release | C. neoformans lysis, adenylate kinase release luminescence, 4 h; normalised: neutral wells 0, clomiphene wells 100 | lysis activity, % at 15 µM | 360,000 tested, 0.2% active | AID 651654;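 active = mean lysis activity across replicates of at least 80%, whatever share of replicates individually reach that level; inactive = mean lysis activity below 80%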
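Test system: log-phase Cryptococcus neoformans yeast cells; Quantity: yeast cell density of 5 × 10^6 cells/mL; Buffer or medium: YPD; Doses: single compound concentration per well; Timing: 4 h at 37 °C static, read 1 h later; Measured by: AK luminescence; Read-out basis: lysis from increased AK signal; Control set: Clomiphene as positive control.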
* = called active by the depositor; ? = inconclusive; nt = not tested or not shown; [ ] = remark or other dose. An excerpt weighted towards active compounds, which were near 3.5% of everything screened.

SMILES	ERAP1 HTS inh	Ecoli rRNA inh	Env fusion inh	PGC1a acetyl inh	FGF22 binding	Cneo AK release
Cc1cccc(NC(=S)NC(=O)c2ccc(-c3ccccc3)cc2)n1	0.5	5.8	-84.1	nt	0.4	-0.8
C=CCn1c(CCNC(=O)c2ccccc2F)nnc1SCc1nc2ccccc2c(=O)[nH]1	-0.4	4.1	nt	-28.9	0.2	1.2
CC(C)C1C(=O)N(Cc2cn(CC3CCCCC3)nn2)CCS(=O)(=O)N1Cc1ccc(-c2ccc(Cl)cc2)cc1 (stereo unspecified)	nt	21.8	26.3	-5.5	0.3	nt
CCCC1(C(=O)OCC)NC(c2ccc(O)cc2)C2C(=O)N(c3ccc4c(c3)OCCO4)C(=O)C21 (stereo unspecified)	2.6	0.6	nt	-11.1	-0.2	0.4
C[C@@H]1CN([C@@H](C)CO)C(=O)c2cc(NS(=O)(=O)c3ccccc3)ccc2O[C@@H](C)CCCCO[C@@H]1CN(C)S(=O)(=O)c1ccc(F)cc1	4.7	0.1	-47.7[16.7 µM]	-12.7	-0.2	4.6
CC(C)C[C@@]12C(=O)N(c3cccc(F)c3)C(=O)N1[C@H](c1ccc(F)cc1)[C@@H]1C(=O)N(C3CCCCC3)C(=O)[C@@H]12	nt	2.6	9.3	nt	-0.1	-2.1
O=C(Nc1ccccc1-c1nc2ccccc2[nH]1)c1ccc(N2C(=O)CCC2=O)cc1	-1.8	7.9	3.6	-14.2	0.1	nt
CCOc1ccc(C(=O)NC(=S)Nc2ccc(N3CCC(C)CC3)cc2)cc1[N+](=O)[O-]	nt	nt	nt	nt	nt	1.6
CCOC(=O)c1cccc(NC(=O)CCc2ccccc2)c1	1.7	-19.4	14.1	-11.5	nt	0.8
C[C@@H]1CCCCO[C@H](CN(C)C(=O)Nc2ccc(C(F)(F)F)cc2)[C@H](C)CN([C@@H](C)CO)C(=O)c2cc(NC(=O)Nc3ccc(C(F)(F)F)cc3)ccc2O1	nt	-0.5	16.8[16.7 µM]	9.4	0.2	3.7
COc1ccc(S(=O)(=O)NCCSc2ccc(Cl)cc2)cc1OC	-1.3	-37.9*	nt	-0.4	0.0	-0.4
CC(=O)NC12CC3CC(C1)CC(C(=O)OCC(=O)Nc1c(F)cccc1F)(C3)C2	3.7	2.0	3.5	-6.4	0.1	0.5
Cc1ccc(C)c(-c2cc(C(=O)N/N=C/c3cccnc3)c3ccccc3n2)c1	-2.9	-20.4*	-26.1	nt	-0.1	-1.4
CC1(C)CC(NCCN2CCN(C3=CC(=C(C#N)C#N)CC(C)(C)C3)CC2)=CC(=C(C#N)C#N)C1	-4.6	-0.2	45.5	nt	44.7*	nt
O=C(Nc1ccccc1F)N1CCCCN2[C@H](C1)[C@H](c1ccc(/C=C/c3ccccc3)cc1)[C@@H]2CO	0.4	4.4	nt	-1.0	0.2	-3.3
COc1cc(/C=C/C(=O)OCC(=O)NC(=O)NC(C)C)cc(OC)c1OC	-2.0	-1.8	23.8	-8.5	0.2	1.8
CCCNC(=O)c1ccc2c(=O)c(O)c(-c3ccc(C)cc3)[nH]c2c1	-0.4	-6.3	43.1	nt	0.0	-3.4
CCc1ccc(Nc2n[n+](-c3ccccc3)c(-c3c(Cl)cccc3Cl)s2)cc1	-3.5	-58.7	69.6*	nt	-0.6	1.1
O=C1CCCC2=C1C(c1ccccc1)CC(=O)N2c1ccc(F)cc1F (stereo unspecified)	6.5	0.0	2.1	nt	43.1*	nt
CCCCN(C(=O)c1ccc([N+](=O)[O-])o1)c1c(N)n(CC(C)C)c(=O)[nH]c1=O	87.1*	11.3	-2.3	5.8	-0.2	-1.6
CC(=O)N1CCn2c3c(c4cc(C)ccc42)CCCC31 (stereo unspecified)	1.6	-14.1	-20.5	nt	43.4*	-1.7
CCOc1cc(C2CC(=O)N3CN(C4CCCCC4)CSC3=C2C#N)ccc1O (stereo unspecified)	5.9	-8.3	-3.9	nt	0.3	-1.2
COc1ccc(-c2nc(SC)n(S(=O)(=O)c3ccccc3)n2)cc1	nt	nt	nt	-7.1	nt	0.9
CC1(C)OC2CC3C4CCC5=CC(=O)CCC5(C)C4(F)C(O)CC3(C)C2(C(=O)CO)O1 (stereo unspecified)	4.4	-5.5	nt	3.3	43.7*	nt
COc1ccccc1-n1nnnc1SCC(=O)N(C)C1CCS(=O)(=O)C1 (stereo unspecified)	3.6	3.1	nt	nt	-0.2	-0.5
SMILES	ERAP1 HTS inh	Ecoli rRNA inh	Env fusion inh	PGC1a acetyl inh	FGF22 binding	Cneo AK release
Cc1cccc(Cc2c(C)[nH]c(=O)c(C#N)c2C)c1	-3.8	13.2	-16.8	nt	43.2*	nt
CCn1c(=O)cc(OCC(=O)Nc2ccc(OC)c(OC)c2)c2ccccc21	-3.6	-0.4	21.9	nt	43.4*	nt
O=C/C=C/c1ccc(/C=C/c2ccccc2)cc1	2.1	nt	-99.2[16.7 µM]	-35.2	0.1	-30.6
Cc1ccc(CCNS(=O)(=O)c2c(C)nc3sccn3c2=O)cc1	5.0	-2.2	10.0	4.0	0.0	-0.4
O=C(Nc1ccc(Cl)cc1)Nc1nc(-c2ccccc2)cs1	-1.4	-37.7*	10.9	3.1	0.2	nt
Cc1ccnc(SCC(=O)O)n1	nt	nt	-48.3	-3.1	nt	1.6
CCCCN(C(=O)c1cc(S(=O)(=O)N2CCOCC2)ccc1Cl)c1c(N)n(CC(C)C)c(=O)[nH]c1=O	0.5	7.2	59.0*	nt	0.4	nt
Cc1ccc(/C=N/NC(=O)c2cc(-c3cccnc3)nc3ccccc23)cc1	-0.2	25.5	-262.8	4.2	43.2*	nt
CC(C)OC(=O)CSc1nnc(CNc2ccc(Cl)cc2)n1C	0.8	0.8	-19.5	-3.4	0.4	nt
COc1cc(/C=C/c2ccc3cccc(O)c3n2)ccc1O	-4.8	-58.5	-110.4	nt	-0.5	-5.8
C[C@@H]1CN([C@@H](C)CO)S(=O)(=O)c2ccc(C3=CCCC3)cc2O[C@@H]1CN(C)C(=O)c1cnccn1	nt	-2.5	14.5[16.7 µM]	-3.7	nt	nt
C[C@H](O)[C@@H]1C(=O)N2CCc3c([nH]c4cccc(-c5ccccc5)c34)[C@@H]2C[C@@H]1N(C)C(=O)c1ccccc1	-1.6	9.2	7.4	nt	0.0	nt
Cc1ccc(NC(=O)c2ccc(-n3cncn3)c([N+](=O)[O-])c2)cc1	nt	nt	-150.2	nt	nt	nt
CCOc1cc(CN2CCN(c3cccc(C(F)(F)F)c3)CC2)ccc1OC	nt	nt	nt	-1.6	nt	8.4
CCOc1ccc(NS(=O)(=O)c2ccc(C(=O)N(C)CCc3ccc(OC)c(OC)c3)cc2)cc1	3.3	-2.8	88.7*	-4.1	0.0	2.4
Cc1[nH][nH]c(=O)c1C=NCc1ccc(Cl)cc1	4.3	7.8	6.6	nt	43.4*	1.5
COc1ccc(CN2CCn3ncc(C(=O)Nc4ccccc4)c3C2=O)cc1	nt	nt	nt	129.1*	nt	nt
CC(C)(C)N1NC2(CCCCC2)NC1=S	-1.6	nt	-17.6	4.6	43.1*	1.2
Cc1ccc(C(=O)Nc2c(-c3ccc(Cl)cc3)[nH][nH]c2=O)cc1	-4.0	-4.2	-4.0	9.4	0.1	4.2
Cc1cc(NC(=O)COc2ccccc2C)no1	-6.1	9.0	-23.9	nt	44.1*	nt
